From ChEMBL document CHEMBL1148706, “Probes for narcotic receptor mediated phenomena. 34. Synthesis and structure-activity relationships of a potent mu-agonist delta-antagonist and an exceedingly potent antinociceptive in the enantiomeric C9-substituted 5-(3-hydroxyphenyl)-N-phenylethylmorphan series” (J Med Chem, 2007)
Activity calls are given as the source filed them.

Experiments:
Mu-type opioid receptor [1] = biological target: T1, Mu-type opioid receptor (Homo sapiens, UniProt P35372); assay: Displacement of [125I]IOXY from human mu opioid receptor expressed in CHO cells; format: cell-based
T1 sequence (P35372 whole entry): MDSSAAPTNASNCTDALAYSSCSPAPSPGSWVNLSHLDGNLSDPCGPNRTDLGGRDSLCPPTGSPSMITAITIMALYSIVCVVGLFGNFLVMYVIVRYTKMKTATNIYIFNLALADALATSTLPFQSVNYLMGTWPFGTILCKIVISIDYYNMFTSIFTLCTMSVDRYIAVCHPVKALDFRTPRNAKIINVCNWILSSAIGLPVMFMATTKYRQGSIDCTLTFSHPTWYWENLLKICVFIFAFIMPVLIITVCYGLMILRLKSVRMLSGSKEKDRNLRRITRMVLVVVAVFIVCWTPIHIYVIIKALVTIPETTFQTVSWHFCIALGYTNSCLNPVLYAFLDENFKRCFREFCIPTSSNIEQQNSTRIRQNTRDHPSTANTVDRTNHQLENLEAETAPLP
How it was run: (§1)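 Membranes of stably transfected human opioid receptor CHO cells (hMOR, hDOR or hKOR), about 30 µg protein per tube, in 50 mM Tris-HCl pH 7.4 with protease inhibitors. [125I]IOXY at a single concentration displaced by 10 drug concentrations, 2 h at 25 °C, triplicates filtered; nonspecific with 10 µM naloxone; IC50 from two-parameter logistic fit.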

[2] = biological target: T2, Delta-type opioid receptor (Homo sapiens, UniProt P41143); assay: Displacement of [125I]IOXY from human delta opioid receptor expressed in CHO cells; format: cell-based; how it was run: as §1
T2 sequence (P41143 whole entry): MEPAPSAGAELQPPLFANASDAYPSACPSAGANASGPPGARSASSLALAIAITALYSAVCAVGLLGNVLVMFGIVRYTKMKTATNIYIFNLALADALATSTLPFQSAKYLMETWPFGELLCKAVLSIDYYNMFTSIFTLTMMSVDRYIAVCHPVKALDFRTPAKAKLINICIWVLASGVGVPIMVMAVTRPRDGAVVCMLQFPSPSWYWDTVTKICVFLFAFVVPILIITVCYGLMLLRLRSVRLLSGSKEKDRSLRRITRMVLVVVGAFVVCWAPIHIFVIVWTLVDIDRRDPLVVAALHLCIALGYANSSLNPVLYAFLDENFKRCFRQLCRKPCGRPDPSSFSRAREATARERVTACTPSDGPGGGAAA

[3] = biological target: T3, Kappa-type opioid receptor (Homo sapiens, UniProt P41145); assay: Displacement of [125I]IOXY from human kappa opioid receptor expressed in CHO cells; format: cell-based; how it was run: as §1
T3 sequence (P41145 whole entry): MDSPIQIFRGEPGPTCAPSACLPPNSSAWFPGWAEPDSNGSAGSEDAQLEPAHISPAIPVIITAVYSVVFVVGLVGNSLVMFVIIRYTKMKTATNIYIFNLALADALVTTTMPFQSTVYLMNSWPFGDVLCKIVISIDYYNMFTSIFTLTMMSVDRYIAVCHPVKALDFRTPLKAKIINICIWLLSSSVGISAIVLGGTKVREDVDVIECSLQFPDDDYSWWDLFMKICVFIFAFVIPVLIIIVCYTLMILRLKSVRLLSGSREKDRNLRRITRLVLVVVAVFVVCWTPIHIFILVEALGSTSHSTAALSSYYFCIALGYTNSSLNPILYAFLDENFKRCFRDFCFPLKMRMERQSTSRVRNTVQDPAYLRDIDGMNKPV

Mus musculus [4] = assay: Antinociceptive activity in mouse assessed after 30 to 40 mins at 1 mg/kg by warm water tail flick test; format: functional
How it was run: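 Mice, 55 °C water tail immersion after baseline (non-responders within 5 s excluded); s.c. dosing, tested 10–180 min post-injection, 10 s cutoff. % antinociception = 100×(test−control)/(10−control); A50 from linear regression at peak-effect time, ≥3 doses and 10 mice/dose.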

[5] = biological target: T2, Delta-type opioid receptor; assay: Antagonist activity at human delta opioid receptor expressed in CHO cells by [35S]GTP-gamma-S assay; format: functional, cell-based
How it was run: (§2)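 [35S]GTP-γ-S binding on hDOR-CHO or hKOR-CHO membranes, 10 µM GDP, 50 pM radioligand, 3 h at 25 °C. Inhibition of stimulation by SNC80 (500 nM, δ) or (-)-U50,488 (500 nM, κ); ≥3 experiments of 10 points pooled, two-parameter logistic fit for IC50; Ke = IC50/(1+[D]/ED50(D)).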

[6] = biological target: T3, Kappa-type opioid receptor; assay: Antagonist activity at human kappa opioid receptor expressed in CHO cells by [35S]GTP-gamma-S assay; format: functional, cell-based; how it was run: as §2
Mu-type opioid receptor [7] = biological target: T1, Mu-type opioid receptor; conditions: CHO
Mu-type opioid receptor [8] = biological target: T1, Mu-type opioid receptor; conditions: CHO; remark: listed apart in the source
[9] = biological target: T2, Delta-type opioid receptor; assay: Agonist activity at human delta opioid receptor expressed in CHO cells by [35S]GTP-gamma-S assay relative to SNC80; format: functional, cell-based
How it was run: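 Membranes from CHO cells stably transfected with human δ-opioid receptor cDNA (grown in DMEM, 10% FBS, G-418), incubated 3 h at 25 °C with 50 pM [35S]GTP-γ-S, 10 µM GDP, 50 µg protein in 50 mM Tris-HCl pH 7.4, 100 mM NaCl, 10 mM MgCl2, 1 mM EDTA, 1 mM DTT, 0.1% BSA. Nonspecific binding: 40 µM GTP-γ-S. Filtration, scintillation counting. Emax is extrapolated maximum, 100% = 500 nM SNC80 stimulation.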

[10] = biological target: T2, Delta-type opioid receptor; assay: Agonist activity at human delta opioid receptor expressed in CHO cells by [35S]GTP-gamma-S assay; format: functional, cell-based
How it was run: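 Membranes from stably transfected hDOR-CHO cells (DMEM, 10% FBS, G-418) in 50 mM Tris-HCl pH 7.4 with 100 mM NaCl, 10 mM MgCl2, 1 mM EDTA, 1 mM DTT, 10 µM GDP, 0.1% BSA; 50 pM [35S]GTP-γ-S, 3 h, 25 °C; filtration.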

Mus musculus [11] = assay: Antinociceptive activity in sc dosed mouse by hot plate assay; format: functional
Mus musculus [12] = assay: Antinociceptive activity in sc dosed mouse by phenylquinone assay; format: functional
Mus musculus [13] = assay: Antinociceptive activity in sc dosed mouse by tail flick assay; format: functional
Mus musculus [14] = assay: Induction of straub tail in mouse at 1 mg/kg; format: functional, organism-based; design: dose 1 mg/kg
How it was run: (§3)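 Signs observed in mice during in vivo antinociceptive testing after s.c. injection in 5% hydroxypropyl-β-cyclodextrin in water.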

Mus musculus [15] = assay: Induction of ataxia in mouse at 1 mg/kg; format: functional, organism-based; design: dose 1 mg/kg; how it was run: as §3
Mus musculus [16] = assay: Increased locomotor activity in mouse at 1 mg/kg; format: functional, organism-based; design: dose 1 mg/kg; how it was run: as §3
Mus musculus [17] = assay: Induction of convulsions in mouse at 1 mg/kg; format: functional, organism-based; design: dose 1 mg/kg; how it was run: as §3
Mus musculus [18] = assay: Induction of straub tail in mouse up to 30 mg/kg; format: functional, organism-based; design: dose 30 mg/kg; how it was run: as §3
Mus musculus [19] = assay: Increased locomotor activity in mouse up to 30 mg/kg; format: functional, organism-based; design: dose 30 mg/kg; how it was run: as §3

| SMILES | Ki (Mu-type opioid receptor [1]) | Ki [2] | Ki [3] | other results |
| --- | --- | --- | --- | --- |
| C=C1[C@@H]2CCC[C@]1(c1cccc(O)c1)CCN2CCc1ccccc1 | 7 nM | 234 nM | 18 nM |  |
| O=C1[C@H]2CCC[C@]1(c1cccc(O)c1)CCN2CCc1ccccc1 | 33 nM | 770 nM | 150 nM |  |
| CN1CC[C@]23c4c5ccc(O)c4O[C@H]2[C@@H](O)C=C[C@H]3[C@H]1C5 [MORPHINE] |  |  |  | A50 (Mus musculus [4]): 5.95 mg/kg |
| C[C@@H]1[C@@H]2CCC[C@@]1(c1cccc(O)c1)CCN2CCc1ccccc1 | 8 nM | 300 nM | 15 nM |  |
| C[C@H]1[C@H]2CCC[C@]1(c1cccc(O)c1)CCN2CCc1ccccc1 | 0.6 nM | 90 nM | 4 nM | Ke [5]: 31 nM; Ke [6]: 6 nM; ED50 (Mu-type opioid receptor [7]): 8.7 nM; Ke (Mu-type opioid receptor [8]): 4.4 nM |
| Oc1cccc([C@@]23CCC[C@@H]([C@H]2O)N(CCc2ccccc2)CC3)c1 | 45 nM | 720 nM | 690 nM |  |
| Oc1cccc([C@]23CCC[C@H]([C@H]2O)N(CCc2ccccc2)CC3)c1 | 0.19 nM | 13 nM | 184 nM | Emax [9]: 73%; ED50 [10]: 341 nM; Ke [6]: 610 nM; ED50 (Mus musculus [11]): 0.002 mg/kg; ED50 (Mus musculus [12]): 0.002 mg/kg; ED50 (Mus musculus [13]): 0.004 mg/kg; Activity (Mus musculus [14]): Active; Activity (Mus musculus [15]): Active; Activity (Mus musculus [16]): Active; Activity (Mus musculus [17]): Active; ED50 (Mu-type opioid receptor [7]): 5 nM |
| Oc1cccc([C@]23CCC[C@H]([C@@H]2O)N(CCc2ccccc2)CC3)c1 | 59 nM | 1570 nM | 245 nM |  |
| C=C1[C@H]2CCC[C@@]1(c1cccc(O)c1)CCN2CCc1ccccc1 | 0.19 nM | 15 nM | 0.65 nM | Ke [5]: 12 nM; Ke [6]: 2 nM; ED50 (Mus musculus [11]): 0.02 mg/kg; ED50 (Mus musculus [12]): 0.02 mg/kg; ED50 (Mus musculus [13]): 0.03 mg/kg; A50 (Mus musculus [4]): 0.11 mg/kg; Activity (Mus musculus [18]): inactive; Activity (Mus musculus [19]): inactive; ED50 (Mu-type opioid receptor [7]): 2.7 nM; Ke (Mu-type opioid receptor [8]): 2.2 nM |
| O=C1[C@@H]2CCC[C@@]1(c1cccc(O)c1)CCN2CCc1ccccc1 | 400 nM | 4600 nM | 3830 nM |  |
| Oc1cccc([C@@]23CCC[C@@H]([C@@H]2O)N(CCc2ccccc2)CC3)c1 | 54 nM | 2740 nM | 235 nM |  |
| C[C@H]1C2CCCC1(c1cccc(O)c1)CCN2CCc1ccccc1 (mixture of isomers) | 3.1 nM | 270 nM | 14.5 nM |  |
| C=CCN1C[C@H](C)N([C@H](c2ccc(C(=O)N(CC)CC)cc2)c2cccc(OC)c2)C[C@H]1C |  |  |  | ED50 [10]: 26 nM |
